The source made the active and inactive calls. No cut-off for these calls is given here.
How the values were obtained:
[1] = Antiproliferative activity against human H1299 cells by XTT assay; type: functional, cell-based; conditions: NCI-H1299
How it was run: (§1)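 Cells (5 × 10³/well) exposed to compound for 72 h in medium with 10% FBS, medium changed and cells incubated another day. Percent of control growth from mean absorbance (n = 3).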

[2] = test system: MDA-MB-231; assay: Antiproliferative activity against human MDA-MB-231 cells by XTT assay; type: functional, cell-based; how it was run: as §1
[3] = test system: A549; assay: Antiproliferative activity against human A549 cells by XTT assay; type: functional, cell-based; how it was run: as §1
[4] = test system: MRC5; assay: Antiproliferative activity against human MRC5 cells by XTT assay; type: cell-based; how it was run: as §1
[5] = test system: MCF7; assay: Antiproliferative activity against human MCF7 cells by XTT assay; type: functional, cell-based; how it was run: as §1
[6] = target: Matrix metalloproteinase-9 (Homo sapiens) (UniProt P14780); assay: Inhibition of MMP9 activity in human H1299 cells at 1 uM after 24 hrs by gelatin zymography; values are per cent of control
[7] = target: 72 kDa type IV collagenase (Homo sapiens) (UniProt P08253); assay: Residual MMP2 activity in human H1299 cells at 5 uM after 24 hrs by gelatin zymography
[8] = target: 72 kDa type IV collagenase (Homo sapiens) (UniProt P08253); assay: Residual MMP2 activity in human H1299 cells at 1 uM after 24 hrs by gelatin zymography
[9] = target: MAP kinase p38 (Homo sapiens) (UniProt O15264+Q15759+Q16539+P53778); assay: Increase in p38 phosphorylation in human H1299 cells at 1 to 5 uM after 24 hrs by Western blotting method; type: cell-based
How it was run: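 H1299 cells given vehicle or 0.2, 0.5, 1, 2 and 5 µM compound. Lysate proteins probed with primary and secondary antibodies after 5% milk blocking, ECL chemiluminescence detection. β-actin as internal control; each blot representative of three independent experiments.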

[10] = target: 72 kDa type IV collagenase (Homo sapiens) (UniProt P08253); assay: Residual MMP2 activity in human H1299 cells at 2 uM after 24 hrs by gelatin zymography
[11] = target: Matrix metalloproteinase-9 (Homo sapiens) (UniProt P14780); assay: Inhibition of MMP9 activity in human H1299 cells after 24 hrs by gelatin zymography; type: cell-based
How it was run: (§2)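 3 × 10⁵ H1299 cells cultured 24 h with compound. Conditioned medium run on 10% SDS-PAGE with 1% gelatin, gel incubated overnight at 37 °C in 40 mM Tris-HCl pH 8.0, 10 mM CaCl₂, 0.02% NaN₃, then Coomassie-stained and destained. Bands quantified versus vehicle; n = 3.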

[12] = target: 72 kDa type IV collagenase (Homo sapiens) (UniProt P08253); assay: Inhibition of MMP2 activity in human H1299 cells after 24 hrs by gelatin zymography; type: cell-based; how it was run: as §2
[13] = target: Matrix metalloproteinase-9 (Homo sapiens) (UniProt P14780); assay: Inhibition of MMP9 activity in human H1299 cells at 2 uM after 24 hrs by gelatin zymography; values are per cent of control

72 kDa type IV collagenase (Homo sapiens), sequence (P08253 110-660 limits assumed): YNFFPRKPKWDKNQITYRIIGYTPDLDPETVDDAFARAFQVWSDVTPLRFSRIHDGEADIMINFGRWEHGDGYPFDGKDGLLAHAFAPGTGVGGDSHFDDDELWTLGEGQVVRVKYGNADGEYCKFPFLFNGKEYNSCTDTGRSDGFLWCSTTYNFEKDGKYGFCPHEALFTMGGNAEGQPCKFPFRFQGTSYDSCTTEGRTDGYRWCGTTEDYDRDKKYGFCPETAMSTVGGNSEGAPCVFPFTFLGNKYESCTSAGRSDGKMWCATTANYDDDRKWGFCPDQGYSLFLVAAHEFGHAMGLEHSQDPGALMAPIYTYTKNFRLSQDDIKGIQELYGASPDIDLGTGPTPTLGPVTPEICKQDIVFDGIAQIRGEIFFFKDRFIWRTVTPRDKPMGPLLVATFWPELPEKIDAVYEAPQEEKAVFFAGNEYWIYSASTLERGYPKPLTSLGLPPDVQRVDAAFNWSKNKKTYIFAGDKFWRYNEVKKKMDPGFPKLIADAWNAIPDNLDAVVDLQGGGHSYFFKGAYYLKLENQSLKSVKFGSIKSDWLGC
Matrix metalloproteinase-9 (Homo sapiens), sequence (P14780 whole entry): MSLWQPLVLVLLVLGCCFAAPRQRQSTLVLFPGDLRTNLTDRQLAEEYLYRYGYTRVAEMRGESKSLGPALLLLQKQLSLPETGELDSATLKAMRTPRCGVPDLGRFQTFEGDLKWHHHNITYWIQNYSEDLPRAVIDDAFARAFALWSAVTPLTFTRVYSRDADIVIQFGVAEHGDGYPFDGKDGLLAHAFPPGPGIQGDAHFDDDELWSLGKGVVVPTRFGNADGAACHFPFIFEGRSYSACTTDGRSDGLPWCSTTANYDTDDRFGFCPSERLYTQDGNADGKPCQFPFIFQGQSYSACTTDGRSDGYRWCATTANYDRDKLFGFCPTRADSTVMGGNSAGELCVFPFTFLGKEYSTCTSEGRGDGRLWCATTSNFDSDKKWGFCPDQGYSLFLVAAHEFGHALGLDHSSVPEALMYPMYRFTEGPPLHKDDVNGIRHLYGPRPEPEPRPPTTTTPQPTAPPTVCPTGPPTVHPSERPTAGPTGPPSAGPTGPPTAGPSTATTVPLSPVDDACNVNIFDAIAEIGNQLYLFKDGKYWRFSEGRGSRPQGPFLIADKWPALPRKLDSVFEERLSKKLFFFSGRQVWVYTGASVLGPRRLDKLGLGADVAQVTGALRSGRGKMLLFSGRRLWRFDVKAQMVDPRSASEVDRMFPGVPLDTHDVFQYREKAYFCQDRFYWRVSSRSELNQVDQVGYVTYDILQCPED

SMILES	IC50 [2] [nM]	IC50 [3] [nM]	IC50 [5] [nM]	residual activity [6] [%]	residual activity [7] [%]	residual activity [8] [%]	Activity [9]	residual activity [10] [%]	inhibition [11]	inhibition [12]	residual activity [13] [%]	IC50 [1] [nM]	IC50 [4] [µM]
COc1ccc2c(c1)C(=O)c1c-2c(/C=C/c2ccc([N+](=O)[O-])o2)nc2ccccc12	95	70	620									80	0.093
COc1ccc2c(c1)C(=O)c1c-2c(C)nc2ccc(OC)cc12	62300	75900	42000									33700	78.4
COc1ccc2c(c1)C(=O)c1c-2c(C)nc2ccccc12	42000	61600	32600									21400	65.4
COc1ccc2c(c1)C(=O)c1c-2c(/C=C/c2ccc([N+](=O)[O-])o2)nc2ccc(OC)cc12	930	1320	870									890	6.07
COc1ccc(-c2cc3cc(OC)ccc3nc2/C=C/c2ccc([N+](=O)[O-])o2)cc1				63.9	56.3	75.5	Active	63.7	Dose-dependent effect	Dose-dependent effect	31.5		

Now from value to compound, other results behind:

IC50 [2] [nM]	IC50 [3] [nM]	IC50 [5] [nM]	residual activity [6] [%]	residual activity [7] [%]	residual activity [8] [%]	Activity [9]	residual activity [10] [%]	inhibition [11]	inhibition [12]	residual activity [13] [%]	SMILES	IC50 [1] [nM]	IC50 [4] [µM]
91	80	650									COc1cccc2c1C(=O)c1c(O)c3c(c(O)c1C2=O)C[C@@](O)(C(C)=O)C[C@@H]3O[C@H]1C[C@H](N)[C@H](O)[C@H](C)O1 [DAUNORUBICIN]	96	0.078
52100	71100	39600									COc1ccc2c(c1)C(=O)c1c-2c(C)nc2ccc(F)cc12	31600	43.2
93	740	580									COc1ccc2c(c1)C(=O)c1c-2c(/C=C/c2ccc([N+](=O)[O-])o2)nc2ccc(F)cc12	460	0.8

— ChEMBL document CHEMBL3351563, “Discovery of 2-[2-(5-nitrofuran-2-yl)vinyl]quinoline derivatives as a novel type of antimetastatic agents” (Bioorg Med Chem, 2015)
